Data set [1] is described as follows: Toxicity in human subcutaneous preadipocytes assessed as decrease of C/EBPalpha expression at 3 uM after 18 days by RT-PCR analysis. The format is cell-based. The following applies: 432 h. The method, boiled down:
(§1)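 Differentiating preadipocytes were harvested at day 18. RNA from three plates was pooled and reverse transcribed, and qRT-PCR was run with 42 cycles of 94/55/72°C. Values were normalized to transferrin receptor or beta-actin by standard curve. Triplicates from three independent experiments.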

Data set [2] can be described thus: Toxicity in fully differentiated human subcutaneous preadipocytes assessed as cell death at 3 uM after 30 days using […] by conventional fluorescence microscopy. The following applies: 720 h. The method, boiled down:
(§2)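 Trypan blue exclusion counted by microscopy at each medium change every fifth day during 30 days of drug exposure in differentiating pooled preadipocytes. Final viability was calculated by excluding the cumulative percentage of dead cells. Five independent experiments.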

A short description of data set [3]: Toxicity in human subcutaneous preadipocytes assessed as decrease of C/EBPalpha expression at 0.1 uM after 18 days by RT-PCR analysis. The format is cell-based. The following applies: 432 h. Summed up: as §1
Data set [4] concerns Homo sapiens. The data set can be described thus: Inhibition of electron transport protein complex 4 in human subcutaneous preadipocytes at 3 uM after 30 to 60 days by photometric analysis. Type of data set: cell-based. The method, boiled down: (§3)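 Pooled primary human abdominal subcutaneous preadipocytes induced to differentiate with drug (DMSO vehicle, ≤0.1%) added at day 0 and kept to day 30 or 60. Cells sonicated twice for 10 s; substrates added to lysates and conversion by complexes I+III, II+III, IV, V and citrate synthase read photometrically at 37°C. Three independent experiments.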

Data set [5] can be described thus: Toxicity in human subcutaneous preadipocytes assessed as acquisition of adipocyte shape at 3 uM after 30 days using oil red O fluorescence staining by conventional fluorescence microscopy. Type of data set: cell-based. The following applies: 720 h. The method, boiled down: (§4)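 On day 30 of differentiation with drug present from day 0, cells were fixed in 10% formalin and stained with 0.21% oil red O. Staining was viewed by fluorescence and light microscopy. For quantification, dye was extracted with isopropanol and read at 495 nm, also adjusted for viable cell number. Five independent experiments.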

Data set [6] in a line: Toxicity in human subcutaneous preadipocytes assessed as triacylglyceride droplets at 3 uM after 30 days using oil red O fluorescence staining by conventional fluorescence microscopy. Type of data set: cell-based. The following applies: 720 h. Summed up: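 Preadipocytes were differentiated with a hormone cocktail (IBMX for the first 7 days, dexamethasone, insulin, indomethacin; high-glucose DMEM for days 0–18), with drug or vehicle present from day 0 to day 30. Cells were fixed in 10% formalin, stained with 0.21% oil red O in 60% isopropanol, and imaged by fluorescence microscopy. Quantification was by isopropanol extraction at 495 nm, optionally adjusted for viable cells.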

For data set [7], the system named is Homo sapiens. The data set can be described thus: Inhibition of citrate synthase in human subcutaneous preadipocytes at 3 uM after 30 to 60 days by photometric analysis. Type of data set: cell-based. The method, boiled down:
as §3

Data set [8] is described as follows: Toxicity in human subcutaneous preadipocytes assessed as decrease of cell viability measured every 5 days at 3 uM after 30 days using […]. The format is cell-based. The following applies: 720 h. The method, boiled down: as §2
Data set [9] is described as follows: Toxicity in human subcutaneous preadipocytes assessed as decrease of adiponectin expression at 3 uM after 30 days by ELISA. The following applies: 720 h. The format is cell-based. The method, boiled down:
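Adiponectin secreted into the medium over days 25 to 30 of drug exposure in differentiating preadipocytes was measured by sandwich ELISA of culture supernatant. Three independent experiments.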

A short description of data set [10]: Toxicity in human subcutaneous preadipocytes assessed as decrease of mitochondrial DNA copy number per cell at 3 uM after 60 days by RT-PCR analysis. The following applies: 1440 h. Type of data set: cell-based. Details: scale not given: the % may be the effect or the level left. The method, boiled down: (§5)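 mtDNA content of differentiated preadipocytes at day 30 or 60 of drug exposure was measured by real-time quantitative PCR with human-specific primers. Absolute copy numbers came from serial dilutions of plasmid standards. Three independent experiments.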

Data set [11] can be described thus: Toxicity in human subcutaneous preadipocytes assessed as effect on mitochondrial mass at 3 uM after 30 days using […] by flow cytometry analysis. Type of data set: cell-based. The following applies: 720 h.
The nature of data set [12]: Toxicity in human subcutaneous preadipocytes assessed as cell death at 3 uM after 30 days using […]. The following applies: 720 h. Type of data set: cell-based. Summed up:
as §2

In data set [13] the test system is Homo sapiens. The data set can be described thus: Inhibition of electron transport protein complex 5 in human subcutaneous preadipocytes at 3 uM after 30 to 60 days by photometric analysis. Type of data set: cell-based. The method, boiled down:
as §3

Data set [14] can be described thus: Toxicity in human subcutaneous preadipocytes assessed as decrease of insulin-sensitizing adipokine expression at 3 uM after 30 days by RT-PCR analysis. The format is cell-based. The following applies: 720 h. Summed up: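 Adiponectin mRNA at day 30 was measured by qRT-PCR normalized to transferrin receptor or beta-actin, using pooled RNA and cDNA. Triplicates from three independent experiments.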

In data set [15] the test system is Homo sapiens. Kind of data set: Inhibition of electron transport protein complex 2/3 in human subcutaneous preadipocytes at 3 uM after 30 to 60 days by photometric analysis. The format is cell-based. Summed up:
as §3

A short description of data set [16]: Toxicity in human subcutaneous preadipocytes assessed as decrease of PPARgamma expression at 3 uM after 18 days by RT-PCR analysis. The following applies: 432 h. The format is cell-based. Summed up: as §1
Data set [17] in a line: Toxicity in human subcutaneous preadipocytes assessed as effect on mitochondrial membrane potential at 3 uM after 30 days using JC-1 red/green fluorescence dye by flow cytometry analysis. Type of data set: cell-based. The following applies: 720 h. Summed up:
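Pooled primary human subcutaneous preadipocytes (passage ≤4) were differentiated with drug or DMSO vehicle from day 0 and cultured 30 days. Staining with the JC-1 kit was followed by flow cytometry, and the JC-1 red/green fluorescence intensity ratio was used as the membrane potential read-out. CCCP served as the depolarization control. Three independent experiments, means ± SEM.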

A short description of data set [18]: Toxicity in human subcutaneous preadipocytes assessed as decrease of mitochondrial DNA abundance at 3 uM after 60 days by RT-PCR analysis. Type of data set: cell-based. The following applies: 1440 h. Summed up: as §5
A short description of data set [19]: Toxicity in human subcutaneous preadipocytes assessed as decrease of PPARgamma expression at 0.1 uM after 18 days by RT-PCR analysis. The format is cell-based. The following applies: 432 h. Summed up: as §1
Data set [20] can be described thus: Toxicity in human subcutaneous preadipocytes assessed as decrease of mitochondrial DNA abundance at 3 uM after 30 days by RT-PCR analysis. Type of data set: cell-based. The following applies: 720 h. Summed up:
as §5

The test system of data set [21] is Homo sapiens. The data set can be described thus: Inhibition of electron transport protein complex 1/3 in human subcutaneous preadipocytes at 3 uM after 30 to 60 days by photometric analysis. The format is cell-based. Summed up:
as §3

A short description of data set [22]: Toxicity in human subcutaneous preadipocytes assessed as decrease of cell cultures at 3 uM after 30 days using oil red O fluorescence staining by conventional fluorescence microscopy. The format is cell-based. The following applies: 720 h. The method, boiled down: as §4

Structures are written as SMILES. Calls of active or inactive are those of the source. The rule behind the calls is not given here.

This is an account of results in ChEMBL document CHEMBL1687753, “Mitochondrial DNA depletion and respiratory chain activity in primary human subcutaneous adipocytes treated with nucleoside analogue reverse transcriptase inhibitors” (Antimicrob Agents Chemother, 2010).

With `Cc1cn([C@H]2C=C[C@@H](CO)O2)c(=O)[nH]c1=O` [STAVUDINE], the Activity result is given as “Non-toxic” in data set [1]; “Toxic” in data set [2]; “Non-toxic” in [3]; “Non-toxic” in [5]; “Non-toxic” in [6]; “Toxic” in data set [8]. Also, the Activity result is “Non-toxic” in data set [9]; 50% in [10]; “Non-toxic” in data set [11]; “Toxic” in [12]; “Non-toxic” in [14]; “Non-toxic” in data set [16]. Also, the Activity entry was “Non-toxic” in data set [17]; “Toxic” in [18]; “Non-toxic” in [19]; “Toxic” in [20]; “Toxic” in data set [22]. The inhibition result with Homo sapiens [4], in the data set with Homo sapiens [7], in the data set with Homo sapiens [13], in the data set with Homo sapiens [15] and with Homo sapiens [21] was “inactive” throughout.
